Converted amounts (≈) assume the structure as drawn.
Assays:
[1] = test system: J774.A1; assay: Drug uptake in mouse J774A.1 cells assessed as dimer to monomer peptide ratio at 100 uM after 24 hrs at 4 degC by HPLC analysis; details: J774A.1, 24 h
[2] = Drug uptake in mouse peritoneal macrophages assessed as dimer to monomer peptide ratio at 50 uM after 24 hrs at 37 degC by HPLC analysis; assay type: ADME, cell-based; details: peritoneal macrophage cell
How it was run: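 Macrophages were elicited in 8–12-week-old female BALB/c mice with 4% thioglycolate i.p. and harvested by lavage 4 days later. Cells were seeded at 300,000 per well for 24 h, then given unlabeled peptide in DMEM for 24 h at 37°C. Lysates were run on reverse-phase HPLC at A280. Monomer (17.5 min) and dimer (17.75 min) peak areas were compared with a standard curve. Concentration assumed 1 pl per cell; values are means of three determinations.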

[3] = test system: J774.A1; assay: Drug uptake in mouse J774A1 cells assessed as dimer to monomer peptide ratio at 50 uM after 5 hrs at 37 degC by HPLC analysis; assay type: ADME, cell-based; details: j774.a1, 5 h
How it was run: (§1)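 J774A.1 cells were incubated with unlabeled peptide for 5 or 24 h at 37°C or 4°C, washed in ice-cold PBS and lysed with NP-40 buffer. Lysates were run on reverse-phase HPLC with an acetonitrile/0.1% TFA gradient and A280 fractions. Monomer (~17.5 min) and dimer (~17.75 min) peak areas were compared against a standard curve. Intracellular mM was calculated using 300,000 cells and 1 pl/cell, with concentration expressed as monomer mass.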

[4] = Cytotoxicity against mouse J774A1 cells assessed as reduction in metabolic activity at 100 uM after 24 hrs by MTT assay; assay type: ADME, cell-based, J774.A1; details: read-out: INH
How it was run: (§2)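 Cells seeded at 40,000/well in 96-well plates, overnight 37°C 5% CO2, then treated 24 h in fresh DMEM. MTT (4 mg/ml stock in PBS) added for up to 3 h. Formazan solubilized overnight at 37°C in SDS/dimethylformamide/acid lysis buffer, OD read at 575 nm. Paired t tests.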

[5] = test system: J774.A1; assay: Drug uptake in mouse J774A1 cells at 10 uM after 4 hrs at 4 degC by confocal laser microscopy; assay type: ADME, cell-based; details: j774.a1, 4 h
How it was run: (§3)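 Cells were seeded at 200,000 per chamber-slide well and left to adhere overnight at 37°C. They were then exposed in DMEM to peptide carrying an N-terminal rhodamine label, at 37°C or, where stated, 4°C. Cells were washed three times in PBS, fixed in 4% paraformaldehyde for 30 min, and mounted in antifade. Optical slices near the cell centre were imaged by confocal laser microscopy.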

[6] = test system: J774.A1; assay: Drug uptake in mouse J774A.1 cells assessed as dimer to monomer peptide ratio at 50 uM after 24 hrs at 4 degC by HPLC analysis; details: J774A.1, 24 h
[7] = test system: J774.A1; assay: Drug uptake in mouse J774A1 cells assessed as dimer to monomer peptide ratio at 100 uM after 5 hrs at 37 degC by HPLC analysis; assay type: ADME, cell-based; details: j774.a1, 5 h
How it was run: as §1

[8] = test system: Salmonella typhimurium; assay: Antibacterial activity against 1 MOI Salmonella enterica subsp. enterica serovar Typhimurium infected in mouse peritoneal macrophages assessed as reduction in bacterial growth at 150 uM after 24 hrs relative to DMSO control; assay type: functional; design: scale not given: the % may be the effect or the level left
How it was run: (§4)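 J774A.1 cells or thioglycolate-elicited BALB/c peritoneal macrophages seeded at 200,000/well, overnight 37°C 5% CO2; infected with GFP strain SDT1416, 1 h invasion, washed, 1 h in DMEM with 15 μg/ml gentamicin. Then fresh DMEM plus 15 μg/ml gentamicin with or without peptide (DMSO vehicle) for 24 h at 37°C; macrophages lysed with 1% Triton X-100, plated on LB agar for CFU.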

[9] = test system: J774.A1; assay: Drug uptake in mouse J774A1 cells at 10 uM after 5 hrs in presence of 100 nM wortmannii PI3K inhibitor by confocal laser microscopy; details: j774.a1, 5 h
[10] = test system: Salmonella typhimurium; assay: Antibacterial activity against 10 MOI Salmonella enterica subsp. enterica serovar Typhimurium G785 transfected with SOS-inducible beta-galactosidase reporter infected in mouse J774A1 cells assessed as bacterial number at 50 uM after 24 hrs postinfection; assay type: functional, J774.A1
How it was run: (§5)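 J774A.1 cells infected at MOI 10 with sulA promoter-lacZ reporter strain G785 using the gentamicin-protection protocol, treated with peptide (DMSO vehicle controls) plus 15 μg/ml gentamicin for 4 or 24 h. Released bacteria were plated for colony counts in parallel, and were incubated with 33 μM C12FDG (with 0.2 mM EDTA) in LB for 2 h at 37°C. Flow cytometry gave % fluorescein-positive among LPS-antibody-positive particles; Wilcoxon exact test.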

[11] = Cytotoxicity against mouse peritoneal macrophages assessed as live cells at 150 uM by calcein AM assay; assay type: cell-based, Peritoneal macrophage cell; details: read-out: Activity
How it was run: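 Cells seeded at 300,000/well and allowed to adhere, then given fresh DMEM with or without peptide for 24 h. Cells trypsinized, stained with a mammalian Live/Dead viability/cytotoxicity kit and analyzed by flow cytometry. Wilcoxon exact test.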

[12] = test system: Salmonella typhimurium; assay: Antibacterial activity against 10 MOI Salmonella enterica subsp. enterica serovar Typhimurium G785 transfected with SOS-inducible beta-galactosidase reporter infected in mouse J774A1 cells assessed as SOS induction at 50 uM after 4 hrs postinfection; assay type: functional, J774.A1
How it was run: as §5

[13] = test system: Salmonella typhimurium; assay: Antibacterial activity against 1 MOI Salmonella enterica subsp. enterica serovar Typhimurium infected in mouse J774A1 cells assessed as reduction in bacterial growth after 24 hrs; assay type: functional, organism-based; details: J774.A1
How it was run: as §4

[14] = test system: J774.A1; assay: Drug uptake in mouse J774A.1 cells assessed as dimer to monomer peptide ratio at 150 uM after 24 hrs at 4 degC by HPLC analysis; details: J774A.1, 24 h
[15] = test system: J774.A1; assay: Cytotoxicity against mouse J774A1 cells assessed as metabolic activity at 50 uM after 24 hrs by MTT assay; assay type: ADME, cell-based; details: j774.a1, 24 h
How it was run: as §2

[16] = test system: Salmonella typhimurium; assay: Antibacterial activity against 10 MOI Salmonella enterica subsp. enterica serovar Typhimurium G785 transfected with SOS-inducible beta-galactosidase reporter infected in mouse J774A1 cells assessed as bacterial number at 100 uM after 24 hrs postinfection; assay type: functional, J774.A1
How it was run: as §5

[17] = test system: J774.A1; assay: Drug uptake in mouse J774A1 cells at 1 uM after 4 hrs by confocal laser microscopy; assay type: ADME, cell-based; details: j774.a1, 4 h
How it was run: as §3

[18] = test system: Salmonella typhimurium; assay: Antibacterial activity against 1 MOI Salmonella enterica subsp. enterica serovar Typhimurium infected in mouse peritoneal macrophages assessed as reduction in bacterial growth at 100 uM after 24 hrs; assay type: functional; design: scale not given: the % may be the effect or the level left
How it was run: as §4

[19] = Cytotoxicity against mouse peritoneal macrophages assessed as metabolic activity upto 100 uM after 24 hrs by MTT assay; assay type: ADME, cell-based; details: peritoneal macrophage cell
How it was run: as §2

[20] = test system: Salmonella typhimurium; assay: Antibacterial activity against 10 MOI Salmonella enterica subsp. enterica serovar Typhimurium G785 transfected with SOS-inducible beta-galactosidase reporter infected in mouse J774A1 cells assessed as bacterial number at 150 uM after 24 hrs postinfection; assay type: functional, J774.A1
How it was run: as §5

[21] = test system: J774.A1; assay: Drug uptake in mouse J774A1 cells assessed as total peptide concentration at 150 uM after 24 hrs at 37 degC by HPLC analysis; assay type: ADME, cell-based; details: j774.a1, 24 h
How it was run: as §1

[22] = test system: Salmonella typhimurium; assay: Antibacterial activity against Salmonella enterica subsp. enterica serovar Typhimurium SDT1416; assay type: functional
How it was run: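 MIC by NCCLS broth microdilution against GFP-expressing strain SDT1416.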

[23] = test system: Salmonella typhimurium; assay: Antibacterial activity against 10 MOI Salmonella enterica subsp. enterica serovar Typhimurium G785 transfected with SOS-inducible beta-galactosidase reporter infected in mouse J774A1 cells assessed as bacterial number at 100 uM after 4 hrs postinfection; assay type: functional, J774.A1
How it was run: as §5

Ratio [1]: 11.5
Ratio [2]: 0.9
Ratio [3]: 2.1
Drug uptake [5]: Not Active
Ratio [6]: 7.4
Ratio [7]: 2.6
Drug uptake [9]: Not Active
Ratio [14]: 15.5
Drug uptake [17]: Active
Drug uptake [21]: 30.1 mM
MIC [22]: 64 µM (≈ 62 µg/mL)
Compound: N=C(N)NCCC[C@@H](NC(=O)[C@@H](CS)NC(=O)[C@@H](Cc1ccc(O)cc1)NC(=O)[C@@H](Cc1c[nH]c2ccccc12)NC(=O)[C@@H](CCCNC(=N)N)NC(=O)[C@H](N)Cc1c[nH]c2ccccc12)C(=O)O
cytotoxicity at 24 h, 100 µM [4]: 17.3%
Activity [8]: 83%
Activity [10]: 45.2%
viability at 150 µM [11]: 87.9%
Activity [12]: 0.3%
Activity [13]: Dose-dependent effect
Activity [15]: Non-toxic
Activity [16]: 2.8%
Activity [18]: 45%
Activity [19]: Non-toxic
Activity [20]: 1.9%
Activity [23]: 19%
